Measurements as given in ChEMBL document CHEMBL4007402 (J Med Chem, 2017).

Experiments:
[1] = target: Mitogen-activated protein kinase 14 (Homo sapiens, UniProt Q16539); test: Inhibition of full-length recombinant human GST-tagged p38alpha expressed in Escherichia coli by Z'-LYTE assay
[2] = target: Tyrosine-protein kinase ABL1 (Homo sapiens) (UniProt P00519); test: Inhibition of recombinant TEL-fused ABL (unknown origin) expressed in mouse BAF3 cells assessed as growth inhibition after 72 hrs by CellTiter-Glo or CCK-8 assay; format: cell-based
Outline: (§1)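 Isogenic murine BaF3 cells transformed with TEL-fused kinases, whose proliferation depends on the fused kinase, were used. Parental BaF3 cells served as the general selectivity counter-screen. The anti-proliferative read-out was reported as GI50.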

[3] = target: T1, Tyrosine-protein kinase JAK3 (Homo sapiens) (UniProt P52333); test: Inhibition of recombinant TEL-fused JAK3 (unknown origin) expressed in mouse BAF3 cells assessed as growth inhibition after 72 hrs by CellTiter-Glo or CCK-8 assay; format: cell-based; outline: as §1
T1 sequence (whole entry): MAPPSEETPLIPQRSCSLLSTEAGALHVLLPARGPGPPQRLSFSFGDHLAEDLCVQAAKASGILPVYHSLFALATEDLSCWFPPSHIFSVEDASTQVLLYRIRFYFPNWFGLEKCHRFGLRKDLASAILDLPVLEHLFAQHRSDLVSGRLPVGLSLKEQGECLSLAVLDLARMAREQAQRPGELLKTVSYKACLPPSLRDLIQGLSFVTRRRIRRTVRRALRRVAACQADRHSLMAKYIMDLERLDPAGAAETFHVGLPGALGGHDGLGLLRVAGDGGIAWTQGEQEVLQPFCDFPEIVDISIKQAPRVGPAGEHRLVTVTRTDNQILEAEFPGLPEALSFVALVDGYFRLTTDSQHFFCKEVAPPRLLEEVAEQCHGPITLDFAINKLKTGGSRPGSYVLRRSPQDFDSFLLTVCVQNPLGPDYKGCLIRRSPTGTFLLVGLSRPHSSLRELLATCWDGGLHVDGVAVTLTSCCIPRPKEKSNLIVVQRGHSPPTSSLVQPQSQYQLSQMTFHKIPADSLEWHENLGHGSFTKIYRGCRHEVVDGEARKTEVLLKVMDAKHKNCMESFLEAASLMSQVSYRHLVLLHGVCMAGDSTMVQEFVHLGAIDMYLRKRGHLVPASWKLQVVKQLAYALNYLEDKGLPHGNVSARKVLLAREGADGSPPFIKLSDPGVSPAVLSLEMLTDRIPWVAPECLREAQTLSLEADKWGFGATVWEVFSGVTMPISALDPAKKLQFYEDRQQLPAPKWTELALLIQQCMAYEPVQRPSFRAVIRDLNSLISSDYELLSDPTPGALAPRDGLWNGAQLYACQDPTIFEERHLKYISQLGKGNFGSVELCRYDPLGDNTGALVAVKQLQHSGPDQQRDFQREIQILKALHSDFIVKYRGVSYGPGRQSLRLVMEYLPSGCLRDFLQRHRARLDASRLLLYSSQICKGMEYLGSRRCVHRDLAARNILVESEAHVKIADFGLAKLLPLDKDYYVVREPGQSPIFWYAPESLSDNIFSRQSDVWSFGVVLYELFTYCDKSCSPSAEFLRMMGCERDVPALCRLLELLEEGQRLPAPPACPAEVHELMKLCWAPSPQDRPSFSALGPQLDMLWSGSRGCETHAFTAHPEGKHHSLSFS

Mitogen-activated protein kinase 14, sequence (Q16539 whole entry, the tested form may be a part): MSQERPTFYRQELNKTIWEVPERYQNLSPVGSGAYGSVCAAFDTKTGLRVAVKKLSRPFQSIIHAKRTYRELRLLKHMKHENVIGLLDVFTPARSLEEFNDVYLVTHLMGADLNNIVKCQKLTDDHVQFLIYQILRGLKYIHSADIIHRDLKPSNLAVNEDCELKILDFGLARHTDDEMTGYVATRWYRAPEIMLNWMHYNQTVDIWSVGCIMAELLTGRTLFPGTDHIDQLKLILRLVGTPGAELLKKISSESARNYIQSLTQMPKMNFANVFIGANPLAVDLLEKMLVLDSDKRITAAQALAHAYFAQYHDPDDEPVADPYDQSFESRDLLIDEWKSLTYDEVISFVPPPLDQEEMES
Tyrosine-protein kinase ABL1 (Homo sapiens), sequence (P00519 whole entry, the tested form may be a part): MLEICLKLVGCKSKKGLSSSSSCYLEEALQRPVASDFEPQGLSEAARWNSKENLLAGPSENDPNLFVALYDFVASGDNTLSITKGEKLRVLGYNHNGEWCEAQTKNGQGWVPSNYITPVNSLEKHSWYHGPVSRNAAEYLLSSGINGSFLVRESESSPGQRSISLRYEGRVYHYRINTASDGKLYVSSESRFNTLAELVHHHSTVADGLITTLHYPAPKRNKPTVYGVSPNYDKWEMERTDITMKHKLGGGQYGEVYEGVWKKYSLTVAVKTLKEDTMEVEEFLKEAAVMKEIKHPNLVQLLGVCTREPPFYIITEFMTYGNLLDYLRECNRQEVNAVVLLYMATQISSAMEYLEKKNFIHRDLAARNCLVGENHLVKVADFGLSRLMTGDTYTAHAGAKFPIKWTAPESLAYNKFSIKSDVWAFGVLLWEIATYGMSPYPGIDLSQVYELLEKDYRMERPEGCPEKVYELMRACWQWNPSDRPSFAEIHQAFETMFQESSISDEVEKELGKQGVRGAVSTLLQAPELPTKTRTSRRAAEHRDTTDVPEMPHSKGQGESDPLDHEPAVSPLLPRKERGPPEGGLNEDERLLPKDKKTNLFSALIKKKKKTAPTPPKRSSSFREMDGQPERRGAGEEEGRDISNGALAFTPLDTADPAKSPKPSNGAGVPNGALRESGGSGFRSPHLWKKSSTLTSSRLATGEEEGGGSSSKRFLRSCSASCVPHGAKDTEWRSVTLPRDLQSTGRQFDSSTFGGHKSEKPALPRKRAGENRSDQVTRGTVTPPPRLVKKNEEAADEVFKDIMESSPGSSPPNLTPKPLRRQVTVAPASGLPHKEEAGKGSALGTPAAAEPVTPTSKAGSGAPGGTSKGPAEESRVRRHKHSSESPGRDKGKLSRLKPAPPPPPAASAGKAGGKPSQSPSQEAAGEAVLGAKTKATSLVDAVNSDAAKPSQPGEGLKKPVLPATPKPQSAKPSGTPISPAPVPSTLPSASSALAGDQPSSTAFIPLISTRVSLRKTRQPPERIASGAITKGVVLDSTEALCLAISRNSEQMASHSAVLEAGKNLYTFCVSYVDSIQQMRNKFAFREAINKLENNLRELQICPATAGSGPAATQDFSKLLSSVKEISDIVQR

IC50 [1]: 106 nM
GI50 [2]: 2560 nM
GI50 [3]: > 10000 nM
SMILES: C=CC(=O)Nc1cc(Nc2ncc(C(=O)Nc3cc(NC(=O)c4cc(OC)c(OC)c(OC)c4)ccc3C)c(NC)n2)ccc1C
